19 compounds from ChEMBL document CHEMBL1130233, “N6-cyclopentyl-3'-substituted-xylofuranosyladenosines: a new class of non-xanthine adenosine A1 receptor antagonists” (J Med Chem, 1997) can be followed below.

As a reminder, the Ki is a measure of affinity in units of concentration, obtained from inhibition or displacement.

Assay [1] deals with Adenosine receptor A2a (Rattus norvegicus) (UniProt P30543). Nature of the assay: Affinity for adenosine A2a receptor of rat striatal membrane using [3H]-CGS- 21680 at 10e-5 M. The method in brief: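 On rat striatal membranes with [3H]CGS 21680 as radioligand, the value is the percentage of radioligand still bound to the receptor in the presence of 10⁻⁵ M test ligand.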
Assay [2] has as its target T1, Adenosine receptor A1 (Rattus norvegicus, UniProt P25099).
T1 sequence (P25099 whole entry): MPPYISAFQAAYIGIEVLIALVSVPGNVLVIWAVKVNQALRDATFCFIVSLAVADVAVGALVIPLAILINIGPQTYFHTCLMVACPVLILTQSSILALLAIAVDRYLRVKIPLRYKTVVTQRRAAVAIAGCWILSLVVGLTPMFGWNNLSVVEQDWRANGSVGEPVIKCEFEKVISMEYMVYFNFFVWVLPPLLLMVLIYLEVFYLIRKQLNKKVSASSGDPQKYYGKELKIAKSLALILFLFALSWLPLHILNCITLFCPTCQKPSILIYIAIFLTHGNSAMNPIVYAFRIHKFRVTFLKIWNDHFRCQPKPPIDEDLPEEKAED
The assay can be described thus: Affinity for adenosine A1 receptor was determined, in the absence of GTP in rat cortical membrane. Format: cell membranes. The method in brief: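 Rat cerebral cortex membranes were used for displacement of the tritiated antagonist [3H]DPCPX. GTP shift is the apparent Ki with GTP divided by the apparent Ki without GTP. There were three or four independent experiments, each in duplicate.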

Assay [3] concerns the target T1, Adenosine receptor A1. Nature of the assay: Affinity for adenosine A1 receptor was determined, in the presence of GTP in rat brain cortex. In kind it is tissue-based. The procedure, abridged:
(§1)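 Rat cerebral cortex membranes were used for displacement of the tritiated antagonist [3H]DPCPX. Assays were run with and without 1 mM GTP, and Ki values were derived from the displacement data. GTP shift is the apparent Ki with GTP divided by the apparent Ki without GTP. There were three or four independent experiments, each in duplicate.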

Assay [4] concerns the target T2, Adenosine receptor A1 (Rattus norvegicus) (UniProt P25099).
T2 sequence (whole entry): T1 sequence (P25099 whole entry)
The assay can be described thus: GTP shift ratio of the apparent Ki values in the presence and absence of GTP. The procedure, abridged:
as §1

The target of assay [5] is Adenosine receptor A2a (Rattus norvegicus, UniProt P30543). The assay can be described thus: Affinity for adenosine A2a receptor was determined on rat striatal membrane using [3H]-CGS- 21680 as radioligand. Also on record: species or system Striatum. The method in brief: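 Rat striatal membranes were used for displacement of [3H]CGS 21680 as radioligand, and Ki values were derived from the displacement data. There were three or four independent experiments, each performed in duplicate.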
Sequence of Adenosine receptor A2a (P30543 whole entry): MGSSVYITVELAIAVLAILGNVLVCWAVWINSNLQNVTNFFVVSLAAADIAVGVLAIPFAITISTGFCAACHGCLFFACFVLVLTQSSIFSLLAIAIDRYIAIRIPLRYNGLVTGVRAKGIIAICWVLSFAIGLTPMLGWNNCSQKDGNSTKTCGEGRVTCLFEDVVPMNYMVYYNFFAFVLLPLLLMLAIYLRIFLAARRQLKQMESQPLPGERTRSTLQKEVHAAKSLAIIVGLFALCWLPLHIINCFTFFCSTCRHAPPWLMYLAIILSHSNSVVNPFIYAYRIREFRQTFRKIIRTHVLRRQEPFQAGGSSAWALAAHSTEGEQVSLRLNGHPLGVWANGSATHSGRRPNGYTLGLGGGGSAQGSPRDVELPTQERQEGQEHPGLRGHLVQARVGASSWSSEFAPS

Sequence of Adenosine receptor A2a (Rattus norvegicus) (P30543 whole entry): as above

In assay [1], `O=C(Cc1ccccc1)N[C@H]1C(CO)OC(n2cnc3c(NC4CCCC4)ncnc32)C1O` (stereo partly drawn) gave a percent radioligand bound of 50%. The Ki in assay [2] was 850 nM; in assay [3] it was 770 nM. The Ratio in assay [4] was determined as 0.95.

In the case of `Nc1ncnc2c1ncn2C1OC(CO)[C@H](NC(=O)CCCCc2ccccc2)C1O` (stereo partly drawn), the Ki in assay [5] worked out at 4660 nM; in assay [2], 7840 nM; in assay [3] it was 5740 nM. For the same compound, in assay [4], the Ratio stood at 0.73.

As to `Cc1ccc(C(=O)N[C@H]2C(CO)OC(n3cnc4c(NC5CCCC5)ncnc43)C2O)cc1` (stereo partly drawn), the Ki in assay [5] came to 790 nM; in assay [2], 83 nM; in assay [3] it was 68 nM. For the same compound, the Ratio in assay [4] was found to be 0.84.

For the compound `[N-]=[N+]=N[C@@H]1[C@@H](O)[C@H](n2cnc3c(NC4CCCC4)ncnc32)O[C@@H]1CO`, the results for the Ki in assay [5], in assay [2] and in assay [3] were 2410 nM, 8470 nM and 11200 nM, respectively. Further, the Ratio in assay [4] was 1.4.

On to `O=C(CCCC1CCCCC1)N[C@H]1C(CO)OC(n2cnc3c(NC4CCCC4)ncnc32)C1O` (stereo partly drawn), for which, in assay [1], the percent radioligand bound was found to be 74%. The Ki in assay [2] turned out to be 190 nM; in assay [3], 150 nM. Moreover, in assay [4], the Ratio is 0.8.

With `COc1ccc(C(=O)N[C@H]2C(CO)OC(n3cnc4c(NC5CCCC5)ncnc43)C2O)cc1` (stereo partly drawn), the Ki in assay [5] came to 770 nM; in assay [2], 200 nM; in assay [3], 130 nM. The Ratio in assay [4] worked out at 0.77.

On to `Nc1ncnc2c1ncn2[C@@H]1O[C@H](CO)C[C@H]1O`, for which the Ratio in assay [4] was determined as 2.1.

With `OC[C@@H]1C[C@@H](O)[C@H](n2cnc3c(NC4CCCC4)ncnc32)O1`, the Ratio in assay [4] was 4.3.

For `Nc1ncnc2c1ncn2[C@@H]1OC(CO)[C@H](NC(=O)c2ccccc2)[C@H]1O` (single isomer, unassigned), the Ki turned out to be 2470 nM in assay [5], 10900 nM in assay [2] and 11100 nM in assay [3]. Moreover, in assay [4], the Ratio was determined as 1.1.

For `O=C(N[C@H]1C(CO)O[C@@H](n2cnc3c(NC4CCCC4)ncnc32)[C@@H]1O)c1ccccc1` (single isomer, unassigned), the Ki in assay [5] came out at 2760 nM. In addition, the Ratio in assay [4] was 0.8.

With `Nc1ncnc2c1ncn2[C@@H]1OC(CO)[C@H](NC(=O)CCCC2CCCCC2)[C@H]1O` (single isomer, unassigned), the Ki was 1770 nM in assay [5], 3590 nM in assay [2] and 2680 nM in assay [3]. Further, the Ratio in assay [4] was determined as 0.75.

For the compound `Nc1ncnc2c1ncn2[C@@H]1OC(CO)[C@H](NC(=O)CCOc2ccccc2)[C@H]1O` (single isomer, unassigned), the inhibition constant Ki in assay [5] is 11800 nM; in assay [3], 12600 nM. The Ratio in assay [4] was 0.74.

In the case of `O=C(CCc1ccccc1)N[C@H]1C(CO)O[C@@H](n2cnc3c(NC4CCCC4)ncnc32)[C@@H]1O` (single isomer, unassigned), the values for the Ki in assay [5], in assay [2] and in assay [3] were 7940 nM, 370 nM and 350 nM, respectively. The Ratio in assay [4] came to 0.99.

`O=C(CCCc1ccccc1)N[C@H]1C(CO)O[C@@H](n2cnc3c(NC4CCCC4)ncnc32)[C@@H]1O` (single isomer, unassigned): the Ki in assay [5] came to 650 nM; in assay [2], 130 nM; in assay [3], 100 nM. For the same compound, in assay [4], the Ratio came out at 0.94.

Take `O=C(N[C@H]1C(CO)O[C@@H](n2cnc3c(NC4CCCC4)ncnc32)[C@@H]1O)c1ccc(Cl)cc1` (single isomer, unassigned): the results for the inhibition constant Ki in assay [5], in assay [2] and in assay [3] were 580 nM, 110 nM and 81 nM, respectively. The Ratio in assay [4] stood at 0.87.

On to `O=C(N[C@H]1C(CO)O[C@@H](n2cnc3c(NC4CCCC4)ncnc32)[C@@H]1O)c1ccc(Cl)c(Cl)c1` (single isomer, unassigned), for which the Ki in assay [5] came out at 2020 nM. In addition, the Ratio in assay [4] amounted to 0.73.

On to `O=C(N[C@H]1C(CO)O[C@@H](n2cnc3c(NC4CCCC4)ncnc32)[C@@H]1O)c1ccc([N+](=O)[O-])cc1` (single isomer, unassigned), for which the Ki stood at 6850 nM in assay [5], 820 nM in assay [2] and 740 nM in assay [3]. In addition, the Ratio in assay [4] turned out to be 0.91.

`O=C(CCCCc1ccccc1)N[C@H]1C(CO)O[C@@H](n2cnc3c(NC4CCCC4)ncnc32)[C@@H]1O` (single isomer, unassigned): the Ki in assay [5] amounted to 4230 nM; in assay [2] it was 240 nM; in assay [3] it was 200 nM. The Ratio in assay [4] is 0.83.

Take `Cc1ccc(C(=O)N[C@H]2C(CO)O[C@@H](n3cnc4c(NC5CCCC5)ncnc43)[C@@H]2O)cc1C` (single isomer, unassigned): the Ki in assay [5] came out at 3680 nM. The Ratio in assay [4] came out at 0.73.
